Fh CTSL1 inh: counter-screen for PFM18AAP inhibitors: inhibitors of F. hepatica cathepsin L1 | 300,000 tested, 0.49% active | inhibition, % at 5.96 µM | recombinant F. hepatica cathepsin L1, Z-Leu-Arg-MCA fluorescence;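 active = inhibition above the mean of all tested compounds plus 3 SD, set per screening campaign, cut at about 17% in these data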;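 also: 0% = plate median of test compound wells and 100% = 1 µM Z-Phe-Ala-diazomethylketone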
Diaphorase inh: counter-screen for diaphorase-based assays: diaphorase inhibitors and chemical oxidizers | diaphorase resazurin-to-resorufin fluorescence, NADH, 16 min; bacterial (C. kluyveri) enzyme, not human | inhibition, % at 20 µM | 190,000 tested, 0.69% active | AID 1217;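 active = primary screen inhibition at 20 µM above a set limit, cut at about 50% in these data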;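 also: plate controls were DMSO with full reaction for no effect and wells lacking NADH for full effect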
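Assay system – diaphorase enzyme from Clostridium kluyveri · Amount – diaphorase 0.14 U/mL (working solution) · Times – reaction incubation of 16 min at room temperature · Controls – No-NADH positive control and DMSO neutral control · Signal – resorufin fluorescence 544/590 nm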
Diaphorase act: diaphorase activation or chemical reduction counter-screen; Diaphorase/resazurin coupled assay, resorufin fluorescence, 16 min; stronger effect = higher value; 1 = vehicle wells, 0 = NADH-free wells; activation factor at 20 µM; 190,000 tested, 0.005% active; AID 1229;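 active = diaphorase activity raised at least twofold by the compound at 20 µM; inactive = activation factor below 2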
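Assay system: bacterial diaphorase enzyme (C. kluyveri) / Input: enzyme 0.07 U/mL final / Medium: 50 mM HEPES pH 7.4 with 4.542 mM MgCl2, 0.005% Tween 20 / Doses: single compound dose of 20 µM, 1% DMSO final / Incubation: 16 min enzyme reaction, ambient temperature / Signal: fluorescence, excitation 544 nm and emission 590 nm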
ATG4B inhibitor: ATG4B (human) cysteine protease inhibition; ATG4B cleavage of LC3-PLA2, NBD-HPC fluorescence, 1 h; inhibition, % at 8.33 µM; 340,000 tested, 0.51% active; AID 504462; in the data active = inhibition above about 40%
Target sequence (Q9Y4P1 whole entry, looked up): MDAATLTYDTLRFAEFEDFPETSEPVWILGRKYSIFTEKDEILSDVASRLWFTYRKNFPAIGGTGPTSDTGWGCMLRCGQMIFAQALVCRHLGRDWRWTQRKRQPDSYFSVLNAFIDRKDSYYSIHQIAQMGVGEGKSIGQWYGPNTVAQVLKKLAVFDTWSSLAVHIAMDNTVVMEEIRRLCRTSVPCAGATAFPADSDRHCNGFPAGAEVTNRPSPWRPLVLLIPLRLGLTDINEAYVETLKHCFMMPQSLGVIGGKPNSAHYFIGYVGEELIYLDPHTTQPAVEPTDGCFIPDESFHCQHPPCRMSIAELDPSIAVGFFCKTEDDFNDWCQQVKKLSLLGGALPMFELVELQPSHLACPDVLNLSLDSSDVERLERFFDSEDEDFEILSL
HKDC1 inh: blocks human hexokinase HKDC1 activity; AID 493160; inhibition, % at 20 µM; Q2TB90; recombinant HKDC1, G6PDH/diaphorase resazurin coupled fluorescence; 340,000 tested, 0.16% active;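 active = inhibition above about 35% when tested at 20 µM, limit read from the data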;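 also: plate controls were DMSO wells with enzyme for no effect and DMSO wells lacking enzyme for full effect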
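Incubation: 90 min at room temperature in dark / Material: recombinant HKDC1 (HK5) hexokinase enzyme, produced in-house / Quantity: enzyme 5 µg/mL final / Compound: one dose of 20 µM, 1% DMSO / Reagent: glucose and ATP substrates / Buffer or medium: Tris pH 8.0 buffer with MgCl2, Tween-20, BSA, BME / Technique: resorufin fluorescence at 613 nm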
* = called active by the depositor; · = no result shown. Shown are actives, neighbours in structure and some others; about 1.4% of the full set was active somewhere.

SMILES	Fh CTSL1 inh	Diaphorase inh	Diaphorase act	ATG4B inhibitor	HKDC1 inh
Cc1cccn2c(=O)c3cc(C(=O)NCC4CCCO4)c(=N)n(C4CCCC4)c3nc12 (stereo not given)	-1	·	·	2	-25
CCOC(=O)c1c(C)oc2c1c(C=NCC1CCCO1)c(O)c1ccccc12 (stereo not given)	·	75*	0.3	6	15
CC(C)N(CCn1c(SCC(=O)Nc2cccnc2Cl)nc2ccccc2c1=O)C(C)C	·	·	·	1	-9
CCCCN(CC)C(=O)CSc1nc2n[nH]c(C)c2c(=N)n1-c1cccc(C)c1	7	66*	0.3	-12	3
Cc1cc(C)c2nc(NNC(=O)c3ccc(S(=O)(=O)N4CCc5ccccc5C4)cc3)sc2c1	0	7	0.9	-4	-24
N/C(=N\OS(=O)(=O)c1ccc2ccccc2c1)c1ccncc1	43*	9	0.9	-17	7
CCCn1c(=O)c(C(=O)NNC(=O)c2ccccc2Cl)c(O)c2ccccc21	-1	·	·	0	-5
COc1cc2[nH]c(=S)nc(NCC3CCCO3)c2cc1OC (stereo not given)	2	26	0.7	-14	4
O=C1C2=C(c3ccccc31)[N+](=O)C1CCCCC1N2[O-] (stereo not given)	-4	76*	0.2	-2	11
CCN(CC)C(=O)CSc1nc2c(sc(=S)n2-c2ccccc2)c(=O)[nH]1	0	69*	0.3	-2	12
N#CCSc1ncnc2sc3c(c12)CCC3	-1	15	0.9	10	4
CCOC(=O)c1c(C)[nH]c(C(=O)COC(=O)CNC(=O)c2ccccc2Cl)c1C	-5	7	0.9	-6	-11
Cc1ccc2[nH]c3c(c2c1)CN(C(=O)CN(C)CC1OCCO1)CC3	17*	8	0.9	-6	5
O=C(Nc1ccccc1C(=O)NCCCN1CCOCC1)c1cccc([N+](=O)[O-])c1	18*	·	·	1	-1
COC(=O)c1ccc(CSc2nc3c(c(=O)n2-c2ccccc2)SCC3)o1	2	-14	1.1	34	5
CCCSc1cc(NCCOC(C)=O)c([N+](=O)[O-])c2nonc12	-3	36	0.6	-10	7
CCS(=O)(=O)C1=NN2C(=N)/C(=C\c3ccc(SCc4ccco4)o3)C(=O)N=C2S1	·	57*	0.4	26	4
COc1ccc(NC(=O)CSCC(=O)N2CCN(C(=O)c3ccco3)CC2)cc1	·	·	·	3	-3
Cc1ccc(NC(=O)c2ncn(CCCNCC3CCCO3)n2)cc1C (stereo not given)	·	·	·	1	-3
CC(=O)C1=C(c2ccccc2)NC(=O)NC1c1cccs1 (stereo not given)	0	·	·	0	-6
CCC1CCc2sc(C(=O)OCC(=O)N(CCOC)c3c(N)n(Cc4ccccc4)c(=O)[nH]c3=O)cc2C1 (stereo not given)	0	·	·	-23	0
CO[C@H]1C=CO[C@@]2(C)Oc3c(C)c(O)c4c(O)c(c(C=NN5CCN(C6CCCC6)CC5)c(O)c4c3C2=O)NC(=O)C(C)=CC=C[C@H](C)[C@H](O)[C@@H](C)[C@@H](O)[C@@H](C)[C@H](OC(C)=O)[C@@H]1C	·	84*	0.2	·	·
CCN(CC)C(=O)Cn1ncc2c1-c1ccccc1OC2	6	12	0.9	-4	0
CC(=O)n1cc([C@@H]2C=C(C(=O)Nc3ccccc3)O[C@H](OCc3ccc(CO)cc3)C2)c2ccccc21	5	51*	0.5	-6	3
Cc1nc2c(-c3ccc(F)cc3)cnn2c(N)c1-c1ccccc1	19*	·	·	9	1
SMILES	Fh CTSL1 inh	Diaphorase inh	Diaphorase act	ATG4B inhibitor	HKDC1 inh
Cc1cc(C)c2nc(NNC(=O)c3cc(=O)c4ccccc4o3)sc2c1	4	67*	0.3	5	-19
c1ccc(Cc2nnc3sc(C4COc5ccccc5O4)nn23)cc1 (stereo not given)	18*	17	0.8	5	-10
CC(=O)Nc1ccc(C=NNc2ccc(S(=O)(=O)Nc3ccccc3C(=O)O)cc2[N+](=O)[O-])cc1	·	·	·	11	2
CCOC(=O)NC1(Nc2ccc(C)cc2)Oc2ccccc2O1	0	54*	0.5	-5	-8
CCN(Cc1ccncc1)C(=O)C(CO)c1ccccc1 (stereo not given)	-1	·	·	-3	3
O=C1NC(=O)/C(=C\c2ccc(O)cc2O)S1	-1	82*	0.2	-4	4
O=C(CCCCCCCC(=O)c1ccccc1)c1ccccc1	-1	20	0.8	13	2
Cc1ccc(S(=O)(=O)N2CCOCC2)cc1C(=O)NCC1CCCO1 (stereo not given)	28*	·	·	-2	-6
O=C(O)CC(C(=O)O)N1C(=O)/C(=C/C=C/c2ccco2)SC1=S (stereo not given)	1	·	·	31	9
COc1ccccc1CNC(=O)COC(=O)COc1ccccc1Cc1ccccc1	17*	·	·	9	-1
O=C(CSc1nc2ccccc2n1CC(=O)N1CCCC1)N1CCN(C(=O)c2ccco2)CC1	27*	3	1	-1	0
CCOc1cc(C(N)=O)cc(OCC)c1OCC	-1	17	0.8	-13	0
CC(=O)Oc1ccc(/C=C2\N=C(C3CCCCC3)OC2=O)cc1	23*	0	1	9	7
Cc1ccc(N2CCN(C(=O)CN3C(=O)c4ccccc4C3=O)CC2)cc1	21*	0	1	-5	-2
O=C1NCCN1C(=O)c1ccco1	21*	9	0.9	-7	-6
CCCc1cc(=O)oc2cc(C)cc(OC(C)C(=O)NCC(O)c3ccccc3)c12 (stereo not given)	-5	·	·	-11	5
Nc1ccc(C(=O)N/N=C\c2ccc(OC(=O)c3ccccc3Cl)cc2)cc1	-2	·	·	0	-7
CCN=c1scc(C)n1/N=C/c1ccc(O)c(O)c1O	1	79*	0.2	-7	18
O=C1NC(=O)/C(=C/c2cccc3ccccc23)S1	4	·	·	8	6
COc1ccc(CC(=O)Nc2ccc(/C(C)=N\NC(=O)c3ccc(Br)o3)cc2)cc1	·	·	·	0	-5
O=C(NN1C(=O)c2ccccc2C1=O)c1ccc2c(c1)C(=O)N(CC1CCCO1)C2=O (stereo not given)	0	·	·	8	-3
C[C@@H]1C=C(C(=O)N2CCN(C)CC2)O[C@H](OCc2ccc(CO)cc2)C1	-1	68*	0.3	-2	-1
CC1CC(C)(C)CC2(C1)NC(=O)N(CC(=O)Nc1cc([N+](=O)[O-])ccc1F)C2=O (stereo not given)	·	·	·	-7	-3

Bioassay records (PubChem)
